Values after ≈ are worked out from the molar mass of the structure shown. Active and inactive are the calls of the source. The calls are words filed in the database; no cut-off is given here.
Columns and labels:
HCT-8 [1] = test: Cell cycle arrest in human HCT8 cells assessed as accumulation at G2/M phase at 50 ug/mL after 24 hrs by propidium iodide staining-based flow cytometric analysis (reference value: 13.83%); assay type: ADME; conditions: hct-8, 24 h
HCT-8 [2] = test: Cell cycle arrest in human HCT8 cells assessed as accumulation at S phase at 50 ug/mL after 24 hrs by propidium iodide staining-based flow cytometric analysis (reference value: 39.43%); assay type: ADME; conditions: hct-8, 24 h
[3] = Induction of apoptosis in human HCT8 cells assessed as viable cells at 50 ug/mL after 24 hrs by Annexin V-FITC and propidium iodide staining-based flow cytometric analysis (reference value: 87.7%); assay type: cell-based, HCT-8; conditions: read-out: Activity
HCT-8 [4] = test: Induction of apoptosis in human HCT8 cells assessed as early apoptotic cells at 50 ug/mL after 24 hrs by Annexin V-FITC and propidium iodide staining-based flow cytometric analysis (reference value: 1.57%); assay type: cell-based; conditions: hct-8, 24 h
HCT-8 [5] = test: Induction of apoptosis in human HCT8 cells assessed as late apoptotic cells at 50 ug/mL after 24 hrs by Annexin V-FITC and propidium iodide staining-based flow cytometric analysis (reference value: 2.97%); assay type: cell-based; conditions: hct-8, 24 h
HCT-8 [6] = test: Induction of apoptosis in human HCT8 cells assessed as necrotic cells at 50 ug/mL after 24 hrs by Annexin V-FITC and propidium iodide staining-based flow cytometric analysis (reference value: 7.73%); assay type: cell-based; conditions: hct-8, 24 h
Acinetobacter baumannii [7] = test: Antibacterial activity against Acinetobacter baumannii 247 assessed as growth inhibition at 1 mg/mL after 24 hrs by agar-disk diffusion technique; assay type: functional, organism-based
How it was run: (§1)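 Agar-disk diffusion, adapted: plates seeded with 0.5 McFarland suspension prepared from 24 h cultures; 5 µL of a 1 mg/mL compound solution spotted onto the seeded solid medium; incubated 24 h at 37 °C. Stocks made in DMSO.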

Acinetobacter baumannii [8] = test: Antibacterial activity against Acinetobacter baumannii 192 assessed as growth inhibition at 1 mg/mL after 24 hrs by agar-disk diffusion technique; assay type: functional, organism-based; how it was run: as §1
Acinetobacter baumannii [9] = test: Antibacterial activity against Acinetobacter baumannii 135 assessed as growth inhibition at 1 mg/mL after 24 hrs by agar-disk diffusion technique; assay type: functional, organism-based; how it was run: as §1
Acinetobacter baumannii [10] = test: Antibacterial activity against Acinetobacter baumannii 125 assessed as growth inhibition at 1 mg/mL after 24 hrs by agar-disk diffusion technique; assay type: functional, organism-based; how it was run: as §1
Acinetobacter baumannii [11] = test: Antibacterial activity against Acinetobacter baumannii 122 assessed as growth inhibition at 1 mg/mL after 24 hrs by agar-disk diffusion technique; assay type: functional, organism-based; how it was run: as §1
Enterococcus faecalis = test: Antibacterial activity against Enterococcus faecalis 2920 assessed as growth inhibition at 1 mg/mL after 24 hrs by agar-disk diffusion technique; assay type: functional, organism-based; how it was run: as §1
Pseudomonas aeruginosa [12] = test: Antibacterial activity against Pseudomonas aeruginosa 1144 assessed as growth inhibition at 1 mg/mL after 24 hrs by agar-disk diffusion technique; assay type: functional, organism-based; how it was run: as §1
Pseudomonas aeruginosa [13] = test: Antibacterial activity against Pseudomonas aeruginosa 165 assessed as growth inhibition at 1 mg/mL after 24 hrs by agar-disk diffusion technique; assay type: functional, organism-based; how it was run: as §1
Pseudomonas aeruginosa [14] = test: Antibacterial activity against Pseudomonas aeruginosa ATCC 27853 assessed as growth inhibition at 1 mg/mL after 24 hrs by agar-disk diffusion technique; assay type: functional, organism-based; how it was run: as §1
Klebsiella pneumoniae = test: Antibacterial activity against Klebsiella pneumoniae 1756 assessed as growth inhibition at 1 mg/mL after 24 hrs by agar-disk diffusion technique; assay type: functional, organism-based; how it was run: as §1
Escherichia coli = test: Antibacterial activity against Escherichia coli 1777 assessed as growth inhibition at 1 mg/mL after 24 hrs by agar-disk diffusion technique; assay type: functional, organism-based; how it was run: as §1
Proteus mirabilis = test: Antibacterial activity against Proteus mirabilis 1751 assessed as growth inhibition at 1 mg/mL after 24 hrs by agar-disk diffusion technique; assay type: functional, organism-based; how it was run: as §1
Morganella morganii = test: Antibacterial activity against Morganella morganii 2810 assessed as growth inhibition at 1 mg/mL after 24 hrs by agar-disk diffusion technique; assay type: functional, organism-based; how it was run: as §1
Citrobacter koseri = test: Antibacterial activity against Citrobacter koseri 1742 assessed as growth inhibition at 1 mg/mL after 24 hrs by agar-disk diffusion technique; assay type: functional, organism-based; how it was run: as §1
Enterobacter cloacae = test: Antibacterial activity against Enterobacter cloacae 1845 assessed as growth inhibition at 1 mg/mL after 24 hrs by agar-disk diffusion technique; assay type: functional, organism-based; how it was run: as §1
Staphylococcus aureus = test: Antibacterial activity against Staphylococcus aureus assessed as growth inhibition at 1 mg/mL after 24 hrs by agar-disk diffusion technique; assay type: functional, organism-based; how it was run: as §1
Staphylococcus hominis = test: Antibacterial activity against Staphylococcus hominis 1813 assessed as growth inhibition at 1 mg/mL after 24 hrs by agar-disk diffusion technique; assay type: functional, organism-based; how it was run: as §1
[15] = test system: Mycobacterium tuberculosis; test: Antimycobacterial activity against Mycobacterium tuberculosis after 8 days by micro plate Alamar Blue assay; assay type: functional; conditions: 192 h
How it was run: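 Clinical M. tuberculosis strain grown in Middlebrook 7H9 broth. Compounds were dissolved in DMSO and serially diluted twofold on the plate, final 25 to 0.012 µg/mL. Plates were sealed and held 8 days at 37 °C. Alamar Blue with 10% Tween 80 (1:1) was then added for another 24 h at 37 °C. MIC was the lowest concentration preventing the blue-to-pink change.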

[16] = test system: Radical scavenging activity; test: Antioxidant activity assessed as DPPH radical scavenging activity at 0.1 mg/mL after 30 mins under dark conditions by spectrophotometric analysis relative to control; assay type: functional
How it was run: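 Compounds dissolved in methanol at 0.1 mg/mL; 0.2 mL mixed with 1.8 mL of 2 × 10^-4 M DPPH in methanol and kept in the dark 30 min. Absorbance read at 517 nm. The blank was DPPH plus methanol. TAC (%) = (Abs initial − Abs 30 min)/Abs initial × 100.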

HCT-8 [17] = test: Decrease in NAT1 gene expression in human HCT8 cells at 50 ug/mL after 24 hrs by RT-PCR analysis; assay type: ADME, cell-based; conditions: hct-8, 24 h
HCT-8 [18] = test: Cell cycle arrest in human HCT8 cells assessed as accumulation at G0/G1 phase at 50 ug/mL after 24 hrs by propidium iodide staining-based flow cytometric analysis (reference value: 46.43%); assay type: ADME; conditions: hct-8, 24 h
HCT-8 [19] = test: Decrease in NAT2 gene expression in human HCT8 cells at 50 ug/mL after 24 hrs by RT-PCR analysis; assay type: ADME, cell-based; conditions: hct-8, 24 h
Acinetobacter baumannii [20] = test: Antibacterial activity against Acinetobacter baumannii 136 assessed as growth inhibition at 1 mg/mL after 24 hrs by agar-disk diffusion technique; assay type: functional, organism-based; how it was run: as §1
Pseudomonas putida = test: Antibacterial activity against Pseudomonas putida 160 assessed as growth inhibition at 1 mg/mL after 24 hrs by agar-disk diffusion technique; assay type: functional, organism-based; how it was run: as §1
HCT-8 [21] = test: Increase in NAT1 gene expression in human HCT8 cells at 50 ug/mL after 24 hrs by RT-PCR analysis; assay type: ADME, cell-based; conditions: hct-8, 24 h
HCT-8 [22] = test: Increase in NAT2 gene expression in human HCT8 cells at 50 ug/mL after 24 hrs by RT-PCR analysis; assay type: ADME, cell-based; conditions: hct-8, 24 h

Row | Structure (SMILES) | Activity (HCT-8 [1]) [%] | Activity (HCT-8 [2]) [%] | viability at 24 h, 50 ug/mL [3] [%] | Activity (HCT-8 [4]) [%] | Activity (HCT-8 [5]) [%] | Activity (HCT-8 [6]) [%] | growth inhibition (GI) (Acinetobacter baumannii [7]) | growth inhibition (GI) (Acinetobacter baumannii [8]) | growth inhibition (GI) (Acinetobacter baumannii [9]) | growth inhibition (GI) (Acinetobacter baumannii [10]) | growth inhibition (GI) (Enterococcus faecalis) | growth inhibition (GI) (Pseudomonas aeruginosa [12]) | growth inhibition (GI) (Pseudomonas aeruginosa [14]) | growth inhibition (GI) (Klebsiella pneumoniae) | growth inhibition (GI) (Escherichia coli) | growth inhibition (GI) (Proteus mirabilis) | growth inhibition (GI) (Morganella morganii) | growth inhibition (GI) (Enterobacter cloacae) | TAC [16] [%] | Activity (HCT-8 [18]) [%] | also measured
1 | NNC(=O)c1ccncc1 [ISONIAZID] | 15.01 | 38.48 | 71.5 | 1.95 | 8.56 | 17.9 | inactive | Active | Active | inactive | inactive | inactive | inactive | inactive | inactive | inactive | inactive | Active | 90 | 44.12 | growth inhibition (GI) (Acinetobacter baumannii [11]): inactive; growth inhibition (GI) (Pseudomonas aeruginosa [13]): inactive; growth inhibition (GI) (Citrobacter koseri): inactive; growth inhibition (GI) (Staphylococcus aureus): inactive; growth inhibition (GI) (Staphylococcus hominis): inactive; MIC [15]: 0.098 µg/mL (≈ 0.715 µM); Activity (HCT-8 [17]): Toxic; Activity (HCT-8 [19]): Toxic
2 | CCOc1ccc(/C=C/C(N)=S)cc1 | 15.41 | 22.57 | 70.1 | 1.56 | 13.6 | 14.8 | inactive | Active | Active | inactive | Active | Active | Active | inactive | – | Active | Active | Active | 37.9 | 61.33 | growth inhibition (GI) (Acinetobacter baumannii [20]): Active; growth inhibition (GI) (Pseudomonas putida): Active; growth inhibition (GI) (Citrobacter koseri): Active; Activity (HCT-8 [19]): Toxic
3 | CCOc1ccc(/C=C/C(N)(S)NNC(=O)c2ccncc2)cc1 (stereo unspecified) | 17.5 | 22.43 | 44.2 | 5.81 | 21.6 | 28.3 | – | – | Active | – | – | Active | inactive | inactive | inactive | – | inactive | inactive | 25.7 | 58.14 | growth inhibition (GI) (Acinetobacter baumannii [20]): Active; growth inhibition (GI) (Pseudomonas putida): Active; MIC [15]: 0.781 µg/mL (≈ 2.27 µM); Activity (HCT-8 [21]): Toxic; Activity (HCT-8 [22]): Toxic

From ChEMBL document CHEMBL2417507, “Synthesis and bioevaluation of some new isoniazid derivatives” (Bioorg Med Chem, 2013)
